Data reported in ChEMBL document CHEMBL2413060, “Synthesis, biological evaluation and molecular docking studies of some pyrimidine derivatives” (2013).
In brackets after ≈: the same amount, converted by molar mass.

How the values were obtained:
Type in all cases: functional
[1] = tested on: Pseudomonas aeruginosa; assay: Antibacterial activity against Pseudomonas aeruginosa ATCC 9027 after 24 hrs by two-fold serial dilution method; details: ATCC 9027, 24 h
Method in brief: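 Two-fold serial broth dilution in sterile nutrient broth at 500, 250, 125, 62.5, 31.25, 15.63, 7.82 and 3.91 µg/ml, with dimethylformamide ≤2.5%. Organisms were pre-grown 24 h in broth, and 0.1 ml inoculum was added per 5 ml tube. Tubes were incubated at 37°C, 24 h for bacteria and 48 h for fungi. MIC was taken as the lowest concentration giving no turbidity.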

[2] = tested on: Candida albicans; assay: Antifungal activity against Candida albicans ATCC 2091 assessed as diameter of inhibition zone at 1 mg/ml after 48 hrs by cup diffusion method (reference value: 22 mm); details: ATCC 2091, 48 h, read-out: DIZ
[3] = tested on: Shigella flexneri; assay: Antibacterial activity against Shigella flexneri ATCC 15391 assessed as diameter of inhibition zone at 1 mg/ml after 24 hrs by cup diffusion method (reference value: 17 mm); details: ATCC 15391, 24 h, read-out: DIZ
[4] = tested on: Staphylococcus aureus; assay: Antibacterial activity against Staphylococcus aureus ATCC 6538P assessed as diameter of inhibition zone at 1 mg/ml after 24 hrs by cup diffusion method (reference value: 15 mm); details: read-out: DIZ
[5] = tested on: Pseudomonas aeruginosa; assay: Antibacterial activity against Pseudomonas aeruginosa ATCC 9027 assessed as diameter of inhibition zone at 1 mg/ml after 24 hrs by cup diffusion method (reference value: 16 mm); details: ATCC 9027, 24 h, read-out: DIZ
[6] = tested on: T47D; assay: Cytotoxicity against human T47D cells assessed as growth inhibition at 10 uM; details: read-out: GI
Method in brief: (§1)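 Single-dose screen on human tumour cell lines. Growth of treated cells is expressed as percent of untreated growth, plotted as a mean graph, and reported as percent growth inhibition.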

[7] = tested on: BT-549; assay: Cytotoxicity against human BT549 cells assessed as growth inhibition at 10 uM; details: read-out: GI
[8] = tested on: Hs-578T; assay: Cytotoxicity against human Hs578T cells assessed as growth inhibition at 10 uM; details: read-out: GI
[9] = tested on: PC-3; assay: Cytotoxicity against human PC3 cells assessed as growth inhibition at 10 uM; details: read-out: GI; method in brief: as §1
[10] = tested on: MCF7; assay: Cytotoxicity against human MCF7 cells assessed as growth inhibition at 10 uM; details: read-out: GI; method in brief: as §1
[11] = tested on: TK-10; assay: Cytotoxicity against human TK10 cells assessed as growth inhibition at 10 uM; details: read-out: GI
Method in brief: (§2)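 Single-dose screen in a sixty-cell human tumour line panel; percent growth of treated cells relative to untreated was read and reported as percentage growth inhibition, shown as a mean graph. Compounds meeting the threshold inhibition criteria went on to five-dose testing.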

[12] = tested on: A498; assay: Cytotoxicity against human A498 cells assessed as growth inhibition at 10 uM; details: read-out: GI
[13] = tested on: IGROV-1; assay: Cytotoxicity against human IGROV1 cells assessed as growth inhibition at 10 uM; details: read-out: GI
[14] = tested on: UACC-62; assay: Cytotoxicity against human UACC62 cells assessed as growth inhibition at 10 uM; details: read-out: GI; method in brief: as §2
[15] = tested on: SK-MEL-2; assay: Cytotoxicity against human SK-MEL-2 cells assessed as growth inhibition at 10 uM; details: read-out: GI; method in brief: as §1
[16] = tested on: Malme-3M; assay: Cytotoxicity against human MALME-3M cells assessed as growth inhibition at 10 uM; details: read-out: GI
[17] = tested on: SNB-75; assay: Cytotoxicity against human SNB75 cells assessed as growth inhibition at 10 uM; details: read-out: GI; method in brief: as §1
[18] = tested on: SF-295; assay: Cytotoxicity against human SF295 cells assessed as growth inhibition at 10 uM; details: read-out: GI; method in brief: as §1
[19] = tested on: NCI-H522; assay: Cytotoxicity against human NCI-H522 cells assessed as growth inhibition at 10 uM; details: read-out: GI; method in brief: as §1
[20] = tested on: HOP-92; assay: Cytotoxicity against human HOP92 cells assessed as growth inhibition at 10 uM; details: read-out: GI
[21] = tested on: HOP-62; assay: Cytotoxicity against human HOP62 cells assessed as growth inhibition at 10 uM; details: read-out: GI
[22] = Cytotoxicity against human EKVX cells assessed as growth inhibition at 10 uM; details: read-out: GI
[23] = tested on: SR; assay: Cytotoxicity against human SR cells assessed as growth inhibition at 10 uM; details: read-out: GI; method in brief: as §1
[24] = tested on: RPMI-8226; assay: Cytotoxicity against human RPMI8226 cells assessed as growth inhibition at 10 uM; details: read-out: GI; method in brief: as §1
[25] = tested on: K562; assay: Cytotoxicity against human K562 cells assessed as growth inhibition at 10 uM; details: read-out: GI
[26] = tested on: RXF 393; assay: Cytotoxicity against human RXF393 cells assessed as growth inhibition at 10 uM; details: read-out: GI; method in brief: as §1

Molecule N#Cc1c(N2CCOCC2)nc(=S)[nH]c1-c1ccccc1 has an MIC [1] of 125 µg/mL (≈ 419 µM), a zone of inhibition at 1000 µg/mL [2] of 22 mm and a zone of inhibition at 1000 µg/mL [3] of 17 mm. For the same molecule, the zone of inhibition at 1000 µg/mL [4] was 15 mm, the zone of inhibition at 1000 µg/mL [5] was 18 mm and the inhibition of growth at 10 µM [6] was 62.7%. It also gave an inhibition of growth at 10 µM [7] of 42.3%, an inhibition of growth at 10 µM [8] of 73.2% and an inhibition of growth at 10 µM [9] of 53%. For the same molecule, the inhibition of growth at 10 µM [10] was 43.4%, the inhibition of growth at 10 µM [11] was 42.4% and the inhibition of growth at 10 µM [12] was 86.3%. For the same molecule, the inhibition of growth at 10 µM [13] was 70.9%, the inhibition of growth at 10 µM [14] was 56.4% and the inhibition of growth at 10 µM [15] was 58.2%. The inhibition of growth at 10 µM [16] was 104%, the inhibition of growth at 10 µM [17] was 84.9% and the inhibition of growth at 10 µM [18] was 45.5%. It also gave an inhibition of growth at 10 µM [19] of 40.4%, an inhibition of growth at 10 µM [20] of 107% and an inhibition of growth at 10 µM [21] of 48.7%. For the same molecule, the inhibition of growth at 10 µM [22] was 43.2% and the inhibition of growth at 10 µM [23] was 46.9%.

Cn1c(N2CCOCC2)nc(-c2ccc([N+](=O)[O-])cc2)c(C#N)c1=O showed an inhibition of growth at 10 µM [24] of 39.7%, an inhibition of growth at 10 µM [25] of 41.8% and a zone of inhibition at 1000 µg/mL [2] of 22 mm. For the same molecule, the zone of inhibition at 1000 µg/mL [3] was 17 mm, the zone of inhibition at 1000 µg/mL [4] was 15 mm and the zone of inhibition at 1000 µg/mL [5] was 16 mm. The inhibition of growth at 10 µM [26] was 47.7%, the inhibition of growth at 10 µM [13] was 40.1% and the inhibition of growth at 10 µM [20] was 44.3%.
